Measurements reported in ChEMBL document CHEMBL3745614, “Potent and selective N-(4-sulfamoylphenyl)thiourea-based GPR55 agonists” (Eur J Med Chem, 2016).

What was measured:
[1] = molecular target: T1, G-protein coupled receptor 55 (Homo sapiens, UniProt Q9Y2T6); experiment: Agonist activity at human GPR55 expressed in CHOK1 cells at 10 uM by pathHunter beta-arrestin assay relative to LPI; assay type: cell-based; details: CHO-K1
Summary of the method: (§1)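 PathHunter eXpress GPR55 CHO-K1 β-arrestin kit run per the kit protocol, compounds screened at 10 μM. Luminescence read and expressed as percentage of the signal from bovine liver LPI at 1 μM. Mean with range of two experiments, each done in duplicate.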

[2] = molecular target: T1, G-protein coupled receptor 55; experiment: Agonist activity at human GPR55 expressed in HEK293 cells assessed as calcium signalling by fura 2-based digital epifluorescence microscopy; assay type: functional, cell-based
Summary of the method: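 HEK293 cells stably expressing GPR55, grown on poly-L-lysine coated glass coverslips and serum-starved overnight. Compounds applied by bath perfusion in HEPES-buffered saline at 30-32 °C. Single-cell fura 2 ratiometric imaging (350/380 nm) every 5 s. Peak responses pooled from 24 cells (12 random cells from each of two experiments) per concentration; EC50 with 95% CI from concentration-response curves. ARA-LPI used as reference agonist.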

[3] = molecular target: Cannabinoid receptor 1 (Homo sapiens) (UniProt P21554); experiment: Agonist activity at CBR1 (unknown origin) assessed as [35S]GTPgammaS binding at 10 uM by […] assay relative to control; assay type: functional
[4] = molecular target: Cannabinoid receptor 2 (Homo sapiens) (UniProt P34972); experiment: Antagonist activity at human CBR2 assessed as [35S]GTPgammaS binding at 10 uM by […] assay relative to control; assay type: functional; design: scale not given: the % may be the effect or the level left
[5] = molecular target: Cannabinoid receptor 2 (Homo sapiens) (UniProt P34972); experiment: Agonist activity at CBR2 (unknown origin) assessed as [35S]GTPgammaS binding at 10 uM by […] assay relative to control; assay type: functional
[6] = molecular target: T2, Fatty-acid amide hydrolase 1 (Homo sapiens) (UniProt O00519); experiment: Inhibition of human FAAH expressed in African green monkey COS-7 cell membranes using [3H]-AEA as substrate assessed as residual activity at 10 uM preincubated for 10 mins followed by substrate addition measured after 10 mins by liquid scintillation counting analysis relative to control
T2 sequence (whole entry): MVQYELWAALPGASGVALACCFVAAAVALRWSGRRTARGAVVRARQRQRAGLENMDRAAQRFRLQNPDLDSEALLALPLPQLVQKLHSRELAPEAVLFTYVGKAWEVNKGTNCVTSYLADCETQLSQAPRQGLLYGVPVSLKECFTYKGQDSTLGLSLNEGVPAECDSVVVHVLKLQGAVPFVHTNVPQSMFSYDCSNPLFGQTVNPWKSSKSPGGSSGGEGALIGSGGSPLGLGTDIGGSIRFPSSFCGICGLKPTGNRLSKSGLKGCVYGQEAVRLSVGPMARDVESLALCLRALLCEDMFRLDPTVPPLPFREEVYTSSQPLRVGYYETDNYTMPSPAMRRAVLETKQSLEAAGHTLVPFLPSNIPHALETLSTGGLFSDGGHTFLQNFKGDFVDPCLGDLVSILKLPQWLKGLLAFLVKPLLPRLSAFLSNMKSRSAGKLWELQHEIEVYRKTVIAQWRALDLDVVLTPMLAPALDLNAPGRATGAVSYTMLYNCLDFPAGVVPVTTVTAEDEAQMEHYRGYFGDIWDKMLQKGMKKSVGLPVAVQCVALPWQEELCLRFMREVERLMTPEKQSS
Summary of the method: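 Membranes of COS-7 cells overexpressing hFAAH, 1 μg protein per incubation. Substrate 20 μM AEA including 10 nM [3H]AEA (60 Ci/mmol). Compounds tested at 10 μM.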

[7] = molecular target: T3, Monoglyceride lipase (Homo sapiens) (UniProt Q99685); experiment: Inhibition of human MGL expressed in […] cells using 2AG as substrate assessed as residual activity at 10 uM preincubated for 10 mins followed by substrate addition measured after 10 mins by HPLC analysis; assay type: cell-based
T3 sequence (whole entry): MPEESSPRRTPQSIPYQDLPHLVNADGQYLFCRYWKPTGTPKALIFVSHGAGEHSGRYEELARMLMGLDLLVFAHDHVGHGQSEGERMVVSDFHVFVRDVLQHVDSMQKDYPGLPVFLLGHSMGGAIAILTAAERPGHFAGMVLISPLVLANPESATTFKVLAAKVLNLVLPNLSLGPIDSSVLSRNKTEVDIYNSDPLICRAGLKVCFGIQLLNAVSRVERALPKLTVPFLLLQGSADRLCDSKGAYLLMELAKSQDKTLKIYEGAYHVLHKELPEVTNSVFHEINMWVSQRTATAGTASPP
Summary of the method: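 Lysates of HEK cells overexpressing hMGL, 2.5 μg protein per incubation, substrate at 50 μM. Compounds tested at 10 μM.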

[8] = molecular target: T4, Lysophosphatidylserine lipase ABHD12 (Homo sapiens) (UniProt Q8N2K0); experiment: Inhibition of human ABHD12 expressed in […] cells using 2-AG as substrate assessed as glycerol liberation at 1 uM preincubated for 30 mins followed by 2-AG addition measured for 90 mins by fluorescent glycerol assay relative to control; assay type: cell-based; design: scale not given: the % may be the effect or the level left
T4 sequence (whole entry): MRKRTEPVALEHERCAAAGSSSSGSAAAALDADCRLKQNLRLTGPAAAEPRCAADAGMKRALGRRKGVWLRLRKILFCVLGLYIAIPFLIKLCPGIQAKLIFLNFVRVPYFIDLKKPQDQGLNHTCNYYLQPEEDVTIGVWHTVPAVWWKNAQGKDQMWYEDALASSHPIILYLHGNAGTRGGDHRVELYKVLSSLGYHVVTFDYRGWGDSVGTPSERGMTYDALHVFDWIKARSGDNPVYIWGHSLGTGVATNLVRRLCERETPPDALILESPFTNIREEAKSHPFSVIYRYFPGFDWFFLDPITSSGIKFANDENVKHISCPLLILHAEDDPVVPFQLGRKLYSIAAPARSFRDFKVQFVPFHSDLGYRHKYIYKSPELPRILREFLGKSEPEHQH
Summary of the method: (§2)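 Lysates of HEK293 cells transiently overexpressing hABHD6 or hABHD12, 0.3 μg protein/well. Pretreated 30 min with DMSO or compound, then 2-AG added (12.5 μM final). Glycerol release coupled enzymatically to H2O2-dependent resorufin formation; fluorescence (ex 530/em 590 nm) followed kinetically for 90 min.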

[9] = molecular target: T5, Monoacylglycerol lipase ABHD6 (Homo sapiens) (UniProt Q9BV23); experiment: Inhibition of human ABHD6 expressed in […] cells using 2-AG as substrate assessed as glycerol liberation at 1 uM preincubated for 30 mins followed by 2-AG addition measured for 90 mins by fluorescent glycerol assay relative to control; assay type: cell-based; design: scale not given: the % may be the effect or the level left; summary of the method: as §2
T5 sequence (whole entry): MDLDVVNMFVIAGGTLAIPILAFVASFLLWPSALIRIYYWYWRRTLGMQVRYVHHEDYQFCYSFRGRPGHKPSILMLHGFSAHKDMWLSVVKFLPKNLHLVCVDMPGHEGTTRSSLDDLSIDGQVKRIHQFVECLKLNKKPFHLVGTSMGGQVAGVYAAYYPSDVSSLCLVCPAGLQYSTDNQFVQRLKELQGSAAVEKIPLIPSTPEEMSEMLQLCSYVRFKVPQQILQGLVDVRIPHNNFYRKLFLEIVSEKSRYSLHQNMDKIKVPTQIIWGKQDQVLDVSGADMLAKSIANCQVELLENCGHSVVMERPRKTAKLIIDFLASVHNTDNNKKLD

[10] = molecular target: T1, G-protein coupled receptor 55; experiment: Agonist activity at human GPR55 expressed in CHOK1 cells at 10 uM by pathHunter beta-arrestin assay relative to control; assay type: cell-based; details: CHO-K1; summary of the method: as §1
[11] = molecular target: Cannabinoid receptor 1 (Homo sapiens) (UniProt P21554); experiment: Antagonist activity at human CBR1 assessed as [35S]GTPgammaS binding at 10 uM by radiometric assay relative to control; design: scale not given: the % may be the effect or the level left
[12] = molecular target: T4, Lysophosphatidylserine lipase ABHD12 (Homo sapiens); experiment: Inhibition of human ABHD12 expressed in […] cells using 2-AG as substrate assessed as glycerol liberation at 10 uM preincubated for 30 mins followed by 2-AG addition measured for 90 mins by fluorescent glycerol assay relative to control; assay type: cell-based; design: scale not given: the % may be the effect or the level left; summary of the method: as §2
[13] = molecular target: T5, Monoacylglycerol lipase ABHD6 (Homo sapiens); experiment: Inhibition of human ABHD6 expressed in […] cells using 2-AG as substrate assessed as glycerol liberation at 10 uM preincubated for 30 mins followed by 2-AG addition measured for 90 mins by fluorescent glycerol assay relative to control; assay type: cell-based; design: scale not given: the % may be the effect or the level left; summary of the method: as §2

T1 sequence (Q9Y2T6 whole entry): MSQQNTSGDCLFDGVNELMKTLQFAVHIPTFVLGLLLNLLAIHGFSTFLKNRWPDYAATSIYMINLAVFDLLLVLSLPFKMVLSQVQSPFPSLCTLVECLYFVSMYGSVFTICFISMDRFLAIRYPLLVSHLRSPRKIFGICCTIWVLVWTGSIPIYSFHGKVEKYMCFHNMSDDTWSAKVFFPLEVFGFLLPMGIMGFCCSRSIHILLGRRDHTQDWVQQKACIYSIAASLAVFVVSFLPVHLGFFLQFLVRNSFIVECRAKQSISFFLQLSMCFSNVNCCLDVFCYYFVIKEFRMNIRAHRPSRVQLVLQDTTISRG
Cannabinoid receptor 1 (Homo sapiens), sequence (P21554 whole entry): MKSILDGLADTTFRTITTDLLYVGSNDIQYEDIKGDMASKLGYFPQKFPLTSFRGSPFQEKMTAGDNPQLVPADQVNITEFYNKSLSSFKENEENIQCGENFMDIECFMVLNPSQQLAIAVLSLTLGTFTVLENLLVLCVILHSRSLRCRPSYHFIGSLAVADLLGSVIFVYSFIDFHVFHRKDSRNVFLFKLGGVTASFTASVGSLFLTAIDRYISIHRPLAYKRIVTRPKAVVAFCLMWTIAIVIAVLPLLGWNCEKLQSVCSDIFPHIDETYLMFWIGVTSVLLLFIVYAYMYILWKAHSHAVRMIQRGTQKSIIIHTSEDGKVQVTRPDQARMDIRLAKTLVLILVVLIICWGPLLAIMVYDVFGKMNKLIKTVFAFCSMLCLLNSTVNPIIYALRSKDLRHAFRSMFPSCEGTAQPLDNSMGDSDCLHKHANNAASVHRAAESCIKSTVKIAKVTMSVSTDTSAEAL
Cannabinoid receptor 2 (Homo sapiens), sequence (P34972 whole entry): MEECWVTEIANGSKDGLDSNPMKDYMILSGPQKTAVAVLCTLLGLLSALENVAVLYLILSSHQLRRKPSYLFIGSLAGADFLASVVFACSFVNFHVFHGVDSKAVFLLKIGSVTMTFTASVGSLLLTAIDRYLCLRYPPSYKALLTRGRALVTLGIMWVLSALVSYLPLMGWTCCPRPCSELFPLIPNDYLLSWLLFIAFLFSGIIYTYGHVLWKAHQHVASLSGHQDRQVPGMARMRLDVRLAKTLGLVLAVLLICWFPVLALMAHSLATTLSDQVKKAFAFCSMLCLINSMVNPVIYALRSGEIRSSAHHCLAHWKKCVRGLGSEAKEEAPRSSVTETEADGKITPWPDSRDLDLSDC

Compound | Activity [1] | EC50 [2] | Activity [3] | Activity [4] | Activity [5] | Activity [6] | Activity [7] | Activity [8] | Activity [9] | Activity [10] | Activity [11] | Activity [12] | Activity [13]
C=CCNS(=O)(=O)c1ccc(NC(=S)NC(=O)c2ccc(-c3ccccc3)cc2)cc1 | 194% | 0.0194 µM | 127% | 81% | 87% | 78% | 96% | 100% | 99% | 285% | 94% | – | –
O=C(NCCc1ccccc1)c1ccc(NC(=S)NC(=O)c2ccc(-c3ccccc3)cc2)cc1 | 68% | > 10 µM | 98% | 103% | 99% | 85% | 101% | 98% | 96% | 99% | 99% | – | –
Cc1ccc(CNS(=O)(=O)c2ccc(NC(=S)NC(=O)c3ccc(-c4ccccc4)cc3)cc2)cc1 | 148% | 0.0124 µM | 105% | 103% | 118% | 94% | 100% | 103% | 100% | 220% | 102% | – | –
C=CCN(CC=C)S(=O)(=O)c1ccc(NC(=S)NC(=O)c2ccc([N+](=O)[O-])cc2)cc1 | 93% | – | 99% | 105% | 107% | 97% | 104% | 102% | 102% | 138% | 91% | 62% | 53%
O=C(NC(=S)Nc1ccc(S(=O)(=O)NCCc2ccccc2)cc1)c1ccc(-c2ccccc2)cc1 | 117% | 0.0392 µM | 103% | 103% | 94% | 94% | 99% | 101% | 99% | 173% | 91% | – | –
COc1ccc(CNS(=O)(=O)c2ccc(NC(=S)NC(=O)c3ccc(-c4ccccc4)cc3)cc2)cc1 | 157% | 0.0077 µM | 101% | 101% | 103% | 94% | 105% | 100% | 101% | 230% | 99% | – | –
O=C(NC(=S)Nc1ccc(S(=O)(=O)NCc2ccc(F)cc2)cc1)c1ccc(-c2ccccc2)cc1 | 185% | 0.002 µM | 99% | 88% | 87% | 100% | 98% | 96% | 95% | 266% | 91% | – | –
Cc1ccc(C(=O)NC(=S)Nc2ccc(S(=O)(=O)NC(C)(C)C)cc2)cc1 | 69% | – | 105% | 96% | 100% | 103% | 96% | 100% | 96% | 102% | 103% | 65% | 53%
O=C(NC(=S)Nc1ccc(S(=O)(=O)NCc2ccco2)cc1)c1ccc(-c2ccccc2)cc1 | 168% | 0.002 µM | 100% | 99% | 97% | 91% | 93% | 101% | 91% | 246% | 91% | – | –
CC(C)NS(=O)(=O)c1ccc(NC(=S)NC(=O)c2ccc(-c3ccccc3)cc2)cc1 | – | – | 110% | 86% | 96% | 87% | 98% | 107% | 95% | 185% | 92% | 65% | 34%
CC(C)CNS(=O)(=O)c1ccc(NC(=S)NC(=O)c2ccc(-c3ccccc3)cc2)cc1 | 165% | 0.0309 µM | 119% | 86% | 85% | 105% | 107% | 95% | 106% | 242% | 93% | 65% | 59%
O=C(NCc1ccccc1)c1ccc(NC(=S)NC(=O)c2ccc(-c3ccccc3)cc2)cc1 | 67% | > 10 µM | 116% | 88% | 111% | 83% | 103% | 100% | 96% | 100% | 91% | – | –
